Source: PubChem
Dynein transport: blocks dynein driven cargo transport along microtubules | 3617.4 mouse cells, GR-EGFP nuclear translocation imaging; test concentration mostly 20 µM; stimulated with dexamethasone, 1 µM; stronger effect = lower value | z-score, hits read low | hit rate 0.47% among 220,000 | AID 1381;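 active = plate z-score of nuclear minus cytoplasmic receptor signal below a set negative limit, without overly bright fluorescence or cell loss, cut at about -3.5 in these data, passing the limit was not always enough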;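 note: z-score of nuclear minus cytoplasmic ring GR-EGFP intensity difference per well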
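Schedule: 48 h induction, then 1 h compound, then 30 min agonist, 37 °C. Buffer or medium: tetracycline-free induction medium containing charcoal-stripped FBS. Reagent: 1.0 µM final dexamethasone stimulus. Evaluation: nuclear versus cytoplasmic GR-EGFP signal, averaged per well. Signal: high-content fluorescence imaging after fixation.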
Beta2AR agonist: agonists of human beta-2 adrenergic receptor inducing internalization; response, % (no concentration beside the values); Am2.2-beta2AR cells, FAP receptor internalization, flow cytometry; AID 504454; hit rate 0.43% among 340,000;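 active = response above a set limit, near 3 SD of response in nonfluorescent compounds, cut at about 42% in these data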
Target sequence (P07550 whole entry, looked up): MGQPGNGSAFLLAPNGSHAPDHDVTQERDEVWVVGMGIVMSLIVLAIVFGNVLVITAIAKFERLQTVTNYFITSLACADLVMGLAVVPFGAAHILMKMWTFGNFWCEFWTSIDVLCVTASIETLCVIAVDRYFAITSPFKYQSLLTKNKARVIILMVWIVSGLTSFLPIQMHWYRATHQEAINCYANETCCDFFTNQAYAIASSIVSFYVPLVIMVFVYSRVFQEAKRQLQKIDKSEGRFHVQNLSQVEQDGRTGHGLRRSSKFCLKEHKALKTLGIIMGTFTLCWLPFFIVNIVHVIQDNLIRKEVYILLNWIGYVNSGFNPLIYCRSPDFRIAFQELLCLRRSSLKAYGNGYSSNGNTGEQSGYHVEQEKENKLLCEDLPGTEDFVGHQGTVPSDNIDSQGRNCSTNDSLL
UPR XBP1 act: activators of adaptive arm of unfolded protein response (XBP1); CHO-XBP1 luciferase reporter, IRE1-XBP1 UPR activation, luminescence; percent of tunicamycin response, DMSO as zero; activation, % at 20 µM; hit rate 0.33% among 330,000; AID 463104;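 active = versus positive control, 20 µM dose yields 30% or more activation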;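 note: 100% = tunicamycin at 10 µg/mL and 0% = DMSO only wells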
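Material: CHO-XBP1 cells stably carrying IRE1-XBP1-driven luciferase reporter | Medium: F12 with 10% serum | Compound dosing: 20 µM single concentration, DMSO 1% | Incubation: Overnight seeding at 37 °C, 6 h compound treatment at 37 °C | Detection: Steady-Glo luminescence read | Read-out basis: % activation of reporter signal versus tunicamycin and DMSO controls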
CHOP inhibitor: blocks CHOP induction under ER stress. CHO-K1 CHOP-promoter luciferase, tunicamycin-induced, 15-18 h. AID 2732. hit rate 3.8% among 220,000. inhibition, % at 10 µM;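 active = compounds that reduced the stress-induced luciferase reporter signal by more than about 70% of percent inhibition, limit read from the data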;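 note: 0% = tunicamycin plus vehicle and 100% = wells without tunicamycin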
pCIP destab: lowers stability of the mouse p/CIP coactivator protein | decrease of EGFP signal, % at 10 µM | AID 1984 | hit rate 0.01% among 290,000 | F442A p/CIP-EGFP cells, EGFP fluorescence, 16 h | Q05BA5;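 active = EGFP signal decrease of at least 30% at 10 µM or well 3 SD below plate mean, unless failing retest; inactive = the rest, including hits failing retest or dose response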
CHOP UPR activ: activators of apoptotic arm of unfolded protein response (CHOP). activation, % at 10 µM. hit rate 0.34% among 330,000. CHO-CHOP luciferase reporter, UPR activation, luminescence; percent of tunicamycin response over DMSO baseline;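 active = at 10 µM dose, activation of 40% or more, normalized to positive control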;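 note: 100% = tunicamycin at 10 µg/mL and 0% = DMSO alone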
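Material: CHO-CHOP cells, stable luciferase reporter of PERK-eIF2a-CHOP signalling; quantity: 500 reporter cells seeded per well; buffer or medium: F12 medium containing 10% fetal bovine serum; compound: one dose, 10 µM in 0.5% DMSO; incubation: 6 h compound treatment, 37 °C; measured by: Steady-Glo luciferase luminescence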
The depositor's hits bear a star; · = not tested or not shown. Shown is part of a subset that was picked to be rich in hits.

SMILES	Dynein transport	Beta2AR agonist	UPR XBP1 act	CHOP inhibitor	pCIP destab	CHOP UPR activ
CCOc1ccc(NC(=O)NCC2CCN(c3ccc(OC)cc3)C2)cc1 (stereo unspecified)	-1.4	-1	-3	76*	4	0
CC1=CC2=NC(=O)/C(=C\c3ccc(-c4cccc(Cl)c4)o3)C(=N)N2O1	7.9	5	0	107*	-1	1
O=C(CC(NC(=O)C(F)(F)F)c1ccccc1)Nc1nnc(CCc2ccccc2)s1 (stereo unspecified)	-0.11	-6	-4	94*	-5	-2
Cc1sc(/C=C2\C(=O)ON=C2c2ccccc2)cc1Br	-0.71	·	-2	88*	8	0
COc1ccc(C2C=C(C34CC5CC(CC(C5)C3)C4)NC(=S)N2)cc1OC (stereo unspecified)	-0.24	8	1	15	0	-1
COc1ccc(-c2cc(C(F)(F)F)nc(SCC(N)=O)n2)cc1	-0.63	5	-2	19	1	-1
CCOc1ccccc1Cn1c(=O)oc2ccc(C)cc21	-0.33	-3	3	10	-12	-3
CC(=O)NC(Nc1c(C)n(C)n(-c2ccccc2)c1=O)C(Cl)(Cl)Cl (stereo unspecified)	-0.35	-8	1	5	3	1
CCOC(=O)c1cnc2c(-c3ccccc3)c(C)nn2c1N	-0.49	-8	2	32	-1	3
O=C(C1CCN(C2CCN(Cc3ccsc3)CC2)CC1)N1CCOCC1	·	3	-3	·	-3	1
O=C(CSc1ccccc1)N(c1ccc(Br)cc1)c1nccs1	-0.14	-6	2	47	3	2
Clc1ccc(CSc2cc3c(nn2)-c2ccccc2CC3)cc1	-1	7	5	77*	3	5
Cc1cnc(C(=O)Nc2cc(F)ccc2C)cn1	-0.17	10	0	-10	14	2
Cc1onc(-c2ccccc2Cl)c1C(=O)NC(=S)NCC(=O)c1ccccc1	-0.42	11	4	-43	-16	4
Cc1ccc(NC(=O)CSc2nc3[nH]ncc3c(=O)[nH]2)c(C)c1	-0.45	13	-2	4	11	-3
Oc1ccccc1-c1cc(-c2ccco2)[nH]n1	-1.2	-2	6	25	-5	10
CC(C)C(NC(=O)C(c1ccccc1)c1ccccc1)c1nc2ccccc2[nH]1 (stereo unspecified)	0.27	16	-2	77*	-4	-1
CCc1c(C)c(C#N)c2nc3ccccc3n2c1Cl	-1.1	·	·	110*	3	·
O=C(CN1CCN(c2ccccc2O)CC1)Nc1cc([N+](=O)[O-])ccc1Cl	0.97	3	-3	83*	13	-2
COc1cccc(-c2cc(C(F)(F)F)nc(NCc3ccco3)n2)c1	-0.47	-11	0	71*	-8	0
CO/N=C(\Cn1ncc(NC2CCCCC2)c(Br)c1=O)c1ccc(Cl)cc1	0.6	-4	-4	84*	-2	3
Cc1onc(-c2ccccc2)c1CNC(=O)Nc1cccc(Cl)c1	-0.12	0	-2	22	-17	-1
CCOC(=O)c1c(C)c(C(=O)N2CCN(C(=O)c3ccco3)CC2)c(C)n1C	-0.77	-4	0	4	-14	0
O=C(Nc1nnc(Cc2c[nH]c3ccccc23)s1)c1ccc(Cl)cc1Cl	-0.65	15	0	10	5	3
CCN1CCN(CC(=O)Nc2cc(S(=O)(=O)N(CC)c3ccccc3)ccc2Cl)CC1	·	5	-1	·	·	0
Cc1cc(C)c(NS(=O)(=O)c2cccc3cccnc23)c(C)c1	0.98	5	-1	4	-6	-1
Clc1cccc2c1Sc1ccccc1CC2N1CCNCC1 (stereo unspecified)	0.41	18	11	40	-11	1
O=C(NC(=S)N1CCN(c2ccc([N+](=O)[O-])cc2)CC1)c1ccc(F)cc1	-0.58	9	1	13	1	-1
CCOc1ccc(/C=C2\SC(=S)N(CCC(=O)O)C2=O)cc1	0.98	4	-6	84*	-15	-8
CC(C)C(NS(=O)(=O)c1cccc2nsnc12)C(=O)Nc1nc2ccc(Cl)cc2s1 (stereo unspecified)	-0.56	6	-3	88*	-2	2
